Usually IC50 stands for the point on the concentration scale where inhibition reaches its midpoint. A higher IC50 goes with weaker potency in that assay. For orientation: inhibition means the drop in the measured response relative to a control, in per cent.

Structures are written as SMILES. Active and inactive are the calls of the source. The calls are words filed in the database; no cut-off is given here.

These results are taken from ChEMBL document CHEMBL5620393, “New aryl and acylsulfonamides as state-dependent inhibitors of Nav1.3 voltage-gated sodium channel” (Eur J Med Chem, 2023).

One series deals with HepG2. The experiment in a line: Cytotoxicity against human HepG2 cells.
Series [1] concerns the target T1, Sodium channel protein type 3 subunit alpha (Homo sapiens, UniProt Q9NY46). Nature of the series: Inhibition of human Nav1.3 expressed in CHO cells under resting state by automated patch clamp electrophysiology analysis. The series is classed as cell-based. Background: Patch clamp records ionic current or voltage across a cell membrane.
Series [2] addresses T1, Sodium channel protein type 3 subunit alpha. The experiment in a line: Inhibition of human Nav1.3 expressed in CHO cells under inactivated state by automated patch clamp electrophysiology analysis. The class given is cell-based.
The target in series [3] is T2, Sodium channel protein type 5 subunit alpha (Homo sapiens, UniProt Q14524). The experiment in a line: Inhibition of human Nav1.5 expressed in CHO cells under tonic pulse 1 by automated patch clamp electrophysiology analysis. The class given is cell-based.
The target of series [4] is T3, Sodium channel protein type 9 subunit alpha (Homo sapiens, UniProt Q15858). Nature of the series: Inhibition of human Nav1.7 expressed in CHO cells under resting state by automated patch clamp electrophysiology analysis. The series is classed as cell-based.
Series [5] concerns the target T3, Sodium channel protein type 9 subunit alpha. The experiment in a line: Inhibition of human Nav1.7 expressed in CHO cells under inactivated state by automated patch clamp electrophysiology analysis. The series is classed as cell-based.
In series [6] the target is T2, Sodium channel protein type 5 subunit alpha. The experiment in a line: Inhibition of human Nav1.5 expressed in CHO cells under resting state by automated patch clamp electrophysiology analysis. The series is classed as cell-based.
Series [7] has the same target. Nature of the series: Inhibition of human Nav1.5 expressed in CHO cells under inactivated state by automated patch clamp electrophysiology analysis. The series is classed as cell-based.
The target of series [8] is Sodium channel protein type 1 subunit alpha (Homo sapiens) (UniProt P35498). The experiment in a line: Inhibition of human Nav1.1 expressed in Xenopus laevis oocytes at closed state at 1 uM by two electrode voltage-clamp assay. The class given is cell-based. Particulars: Oocyte. The gist of the method:
(§1)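 TEVC on Nav channels expressed in Xenopus laevis oocytes. Each oocyte was injected with 50 nL cRNA at 1 ng/nL and recorded 1–4 days later at 18–22 °C. Bath (mM): NaCl 96, KCl 2, CaCl2 1.8, MgCl2 2, HEPES 5, pH 7.4. Electrodes held 3 M KCl at 0.8–1.5 MΩ. Compound tested at 1 μM. Mean ± SD, n ≥ 5.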
A general note: Two-electrode voltage clamp is typically applied to oocytes expressing channels or transporters.

In series [9] the target is Sodium channel protein type 2 subunit alpha (Rattus norvegicus) (UniProt P04775). Nature of the series: Inhibition of rat Nav1.2 expressed in Xenopus laevis oocytes at closed state at 1 uM by two electrode voltage-clamp assay. The class given is cell-based. Particulars: Oocyte. The method in brief: as §1
The target of series [10] is Sodium channel protein type 3 subunit alpha (Rattus norvegicus) (UniProt P08104). The experiment in a line: Inhibition of rat Nav1.3 expressed in Xenopus laevis oocytes at 1 uM under inactivated state by two electrode voltage-clamp assay relative to control. The following applies: Oocyte. The class given is cell-based. The method in brief:
as §1

Series [11] concerns the target Sodium channel protein type 4 subunit alpha (Rattus norvegicus) (UniProt P15390). Nature of the series: Inhibition of rat Nav1.4 expressed in Xenopus laevis oocytes at closed state at 1 uM by two electrode voltage-clamp assay. The class given is cell-based. Particulars: Oocyte. The method in brief:
as §1

The target in series [12] is T2, Sodium channel protein type 5 subunit alpha. The experiment in a line: Inhibition of human Nav1.5 expressed in Xenopus laevis oocytes at closed state at 1 uM by two electrode voltage-clamp assay. The class given is cell-based. Particulars: oocyte. The gist of the method: as §1
In series [13] the target is Sodium channel protein type 8 subunit alpha (Mus musculus) (UniProt Q9WTU3). Nature of the series: Inhibition of mouse Nav1.6 expressed in Xenopus laevis oocytes at closed state at 1 uM by two electrode voltage-clamp assay. The class given is cell-based. Particulars: Oocyte. The method in brief: as §1
Series [14] deals with T3, Sodium channel protein type 9 subunit alpha. The experiment in a line: Inhibition of human Nav1.7 expressed in Xenopus laevis oocytes at closed state at 1 uM by two electrode voltage-clamp assay. Particulars: Oocyte. The series is classed as cell-based. The method in brief: as §1
For series [15], the target named is Sodium channel protein type 10 subunit alpha (Homo sapiens) (UniProt Q9Y5Y9). The experiment in a line: Inhibition of human Nav1.8 expressed in Xenopus laevis oocytes at closed state at 1 uM by two electrode voltage-clamp assay. The class given is cell-based. The following applies: Oocyte. The gist of the method: as §1
Series [16] concerns the target Sodium channel protein type 3 subunit alpha (Rattus norvegicus) (UniProt P08104). The experiment in a line: Inhibition of rat Nav1.3 expressed in Xenopus laevis oocytes at 1 uM under resting state by two electrode voltage-clamp assay relative to control. The class given is cell-based. The following applies: Oocyte. The method in brief: as §1
Series [17] has as its target T2, Sodium channel protein type 5 subunit alpha. The experiment in a line: Inhibition of human Nav1.5 expressed in CHO cells by automated patch clamp electrophysiology analysis.

Chain of Sodium channel protein type 8 subunit alpha (Mus musculus) (Q9WTU3 whole entry): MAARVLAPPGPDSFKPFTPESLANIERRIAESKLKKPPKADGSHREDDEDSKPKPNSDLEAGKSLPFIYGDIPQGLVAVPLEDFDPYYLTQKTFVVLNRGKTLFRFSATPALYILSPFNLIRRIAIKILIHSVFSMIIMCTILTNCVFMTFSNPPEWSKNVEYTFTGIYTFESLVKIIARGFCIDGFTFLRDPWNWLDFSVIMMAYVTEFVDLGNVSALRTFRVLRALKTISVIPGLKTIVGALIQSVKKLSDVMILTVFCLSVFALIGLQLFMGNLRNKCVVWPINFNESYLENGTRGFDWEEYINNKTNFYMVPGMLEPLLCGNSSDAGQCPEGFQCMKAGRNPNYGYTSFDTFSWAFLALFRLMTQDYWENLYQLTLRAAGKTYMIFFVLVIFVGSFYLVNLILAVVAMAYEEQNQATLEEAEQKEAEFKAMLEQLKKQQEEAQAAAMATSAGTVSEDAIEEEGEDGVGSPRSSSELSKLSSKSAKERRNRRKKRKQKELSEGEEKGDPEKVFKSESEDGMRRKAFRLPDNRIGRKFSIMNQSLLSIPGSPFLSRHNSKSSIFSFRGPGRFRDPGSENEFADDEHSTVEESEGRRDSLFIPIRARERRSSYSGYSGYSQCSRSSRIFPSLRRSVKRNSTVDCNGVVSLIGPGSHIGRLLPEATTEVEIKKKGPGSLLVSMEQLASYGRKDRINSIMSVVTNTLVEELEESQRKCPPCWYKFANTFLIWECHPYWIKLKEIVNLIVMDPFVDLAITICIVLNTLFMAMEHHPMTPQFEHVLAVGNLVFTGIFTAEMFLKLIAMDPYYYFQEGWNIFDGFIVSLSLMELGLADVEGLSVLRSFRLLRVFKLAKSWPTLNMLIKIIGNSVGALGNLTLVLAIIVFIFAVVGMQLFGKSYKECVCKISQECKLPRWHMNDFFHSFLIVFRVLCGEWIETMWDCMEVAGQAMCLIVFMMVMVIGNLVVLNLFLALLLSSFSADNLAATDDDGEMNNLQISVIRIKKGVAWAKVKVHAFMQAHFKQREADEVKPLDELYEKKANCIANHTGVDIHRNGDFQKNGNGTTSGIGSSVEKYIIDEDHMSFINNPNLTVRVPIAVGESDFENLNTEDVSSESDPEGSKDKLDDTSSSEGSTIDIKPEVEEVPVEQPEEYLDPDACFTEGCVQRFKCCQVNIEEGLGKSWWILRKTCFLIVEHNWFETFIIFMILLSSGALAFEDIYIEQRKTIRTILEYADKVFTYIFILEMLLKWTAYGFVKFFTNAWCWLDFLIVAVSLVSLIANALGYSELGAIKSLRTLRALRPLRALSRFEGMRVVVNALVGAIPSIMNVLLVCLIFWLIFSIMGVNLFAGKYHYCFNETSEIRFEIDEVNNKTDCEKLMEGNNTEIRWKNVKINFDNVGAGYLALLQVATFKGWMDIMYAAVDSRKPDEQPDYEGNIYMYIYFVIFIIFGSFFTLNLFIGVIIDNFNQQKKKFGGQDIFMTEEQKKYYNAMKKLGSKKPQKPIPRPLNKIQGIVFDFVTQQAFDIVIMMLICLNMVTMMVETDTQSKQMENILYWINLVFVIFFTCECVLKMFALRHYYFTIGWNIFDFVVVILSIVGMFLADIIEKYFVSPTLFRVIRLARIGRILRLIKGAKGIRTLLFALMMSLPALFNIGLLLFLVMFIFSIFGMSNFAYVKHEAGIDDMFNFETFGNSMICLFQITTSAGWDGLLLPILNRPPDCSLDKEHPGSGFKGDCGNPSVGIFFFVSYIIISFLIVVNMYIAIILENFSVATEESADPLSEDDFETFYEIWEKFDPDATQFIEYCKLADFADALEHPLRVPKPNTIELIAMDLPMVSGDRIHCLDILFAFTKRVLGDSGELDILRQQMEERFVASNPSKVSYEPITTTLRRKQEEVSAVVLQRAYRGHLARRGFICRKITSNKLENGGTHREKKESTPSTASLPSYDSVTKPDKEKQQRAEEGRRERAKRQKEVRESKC
T1 sequence (Q9NY46 whole entry): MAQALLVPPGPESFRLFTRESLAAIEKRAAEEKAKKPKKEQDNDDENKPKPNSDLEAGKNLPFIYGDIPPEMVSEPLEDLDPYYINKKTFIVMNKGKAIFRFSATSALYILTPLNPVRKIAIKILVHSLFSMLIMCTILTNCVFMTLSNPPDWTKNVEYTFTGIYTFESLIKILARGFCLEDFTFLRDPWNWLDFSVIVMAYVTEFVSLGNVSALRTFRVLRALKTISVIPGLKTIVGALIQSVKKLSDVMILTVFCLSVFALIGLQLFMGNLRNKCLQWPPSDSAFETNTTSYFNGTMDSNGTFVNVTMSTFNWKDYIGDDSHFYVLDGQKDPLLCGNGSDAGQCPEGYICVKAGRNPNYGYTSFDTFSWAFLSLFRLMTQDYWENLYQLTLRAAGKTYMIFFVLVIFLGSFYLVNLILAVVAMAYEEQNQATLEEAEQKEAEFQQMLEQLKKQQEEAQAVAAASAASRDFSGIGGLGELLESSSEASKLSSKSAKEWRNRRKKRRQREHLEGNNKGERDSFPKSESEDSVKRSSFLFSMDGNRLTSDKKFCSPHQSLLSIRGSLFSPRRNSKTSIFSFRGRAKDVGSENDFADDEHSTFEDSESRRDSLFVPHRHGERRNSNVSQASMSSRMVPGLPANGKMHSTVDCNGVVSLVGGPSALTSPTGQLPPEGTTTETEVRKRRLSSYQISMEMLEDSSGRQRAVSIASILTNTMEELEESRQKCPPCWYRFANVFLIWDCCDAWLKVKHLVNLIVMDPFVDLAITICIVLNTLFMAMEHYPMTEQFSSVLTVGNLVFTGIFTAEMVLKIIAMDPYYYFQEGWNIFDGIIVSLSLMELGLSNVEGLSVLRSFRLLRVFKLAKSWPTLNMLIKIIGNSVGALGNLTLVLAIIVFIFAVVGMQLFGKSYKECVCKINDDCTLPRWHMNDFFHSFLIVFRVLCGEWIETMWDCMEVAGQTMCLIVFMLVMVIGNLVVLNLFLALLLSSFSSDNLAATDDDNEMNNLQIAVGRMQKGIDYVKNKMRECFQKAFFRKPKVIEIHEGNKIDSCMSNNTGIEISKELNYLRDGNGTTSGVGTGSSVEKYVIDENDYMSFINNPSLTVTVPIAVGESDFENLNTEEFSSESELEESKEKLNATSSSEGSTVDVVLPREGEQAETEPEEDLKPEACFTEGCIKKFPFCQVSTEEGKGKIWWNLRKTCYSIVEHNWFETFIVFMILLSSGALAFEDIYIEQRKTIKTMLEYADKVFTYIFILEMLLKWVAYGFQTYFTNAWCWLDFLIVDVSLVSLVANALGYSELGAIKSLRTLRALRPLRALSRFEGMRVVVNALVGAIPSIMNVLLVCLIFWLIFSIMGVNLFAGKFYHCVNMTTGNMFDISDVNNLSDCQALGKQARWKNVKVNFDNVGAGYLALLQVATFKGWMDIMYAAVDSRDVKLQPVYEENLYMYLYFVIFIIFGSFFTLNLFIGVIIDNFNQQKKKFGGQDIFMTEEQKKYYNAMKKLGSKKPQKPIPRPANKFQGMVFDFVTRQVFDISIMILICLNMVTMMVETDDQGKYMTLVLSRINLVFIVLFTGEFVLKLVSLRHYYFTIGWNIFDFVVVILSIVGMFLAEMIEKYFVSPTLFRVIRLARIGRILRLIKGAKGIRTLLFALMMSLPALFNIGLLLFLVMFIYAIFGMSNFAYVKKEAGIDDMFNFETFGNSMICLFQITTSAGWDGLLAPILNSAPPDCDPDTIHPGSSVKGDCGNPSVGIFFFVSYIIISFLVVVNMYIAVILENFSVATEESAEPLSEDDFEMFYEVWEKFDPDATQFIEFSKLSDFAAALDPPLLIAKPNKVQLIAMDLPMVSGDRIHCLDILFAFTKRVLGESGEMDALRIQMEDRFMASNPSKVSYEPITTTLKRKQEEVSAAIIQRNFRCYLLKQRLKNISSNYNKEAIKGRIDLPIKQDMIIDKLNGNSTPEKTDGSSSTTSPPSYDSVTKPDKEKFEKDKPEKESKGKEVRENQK

Consider `COc1cc([C@@H]2c3cc4c(cc3[C@@H](O[C@@H]3O[C@@H]5CO[C@@H](C)O[C@H]5[C@H](O)[C@H]3O)[C@H]3COC(=O)[C@H]23)OCO4)cc(OC)c1O` [ETOPOSIDE], for which, in the series with HepG2, the concentration for half-maximal inhibition (IC50) amounted to 30.2 µM. This lies in the double-digit micromolar range.
In the case of `O=C(Nc1ccc(S(=O)(=O)Nc2nccs2)cc1)C1CC1c1ccc(F)c(F)c1` (racemic), the IC50 is 6.9 µM in series [1]; 0.02 µM in series [2]; greater than 30 µM in series [3]; greater than 30 µM in series [4]; 7.1 µM in series [5]; greater than 30 µM in series [6]. In addition, the IC50 was 3 µM in [7] and greater than 30 µM in series [17]. Further, the inhibition entry in series [8], in [9], in [11], in series [13], in series [14] and in series [15] was “inactive” throughout. In addition, the inhibition was 63% in series [10] and less than 9% in series [16]. Moreover, the “inhibition (INH)” value in series [12] was “Not Active”.
Regarding `O=C(Nc1ccc(S(=O)(=O)Nc2nccs2)cc1)c1cc(Br)c(Br)n1Cc1ccccc1`, the IC50 in series [3] was greater than 30 µM; in [4], greater than 30 µM; in [5], 7.1 µM; in series [6], greater than 30 µM; in series [7] it was 3.5 µM; in series [17] it was greater than 30 µM. In addition, in series [12], the “inhibition (INH)” value is “Not Active”.
Take `O=C(Nc1ccc(S(=O)(=O)Nc2nccs2)cc1)C1Cc2cc(Cl)ccc2O1` (centres undefined): the IC50 in series [1] is greater than 30 µM; in series [2] it was 0.24 µM; in series [3], greater than 30 µM; in series [17], greater than 30 µM. For the same compound, the inhibition entry in series [8], in series [9], in series [11], in [13], in series [14] and in [15] was “inactive” in each case. For the same compound, the inhibition in series [10] is 21%. The “inhibition (INH)” value in series [12] was “Not Active”.
`CC(Oc1ccc(Cl)cc1)C(=O)Nc1ccc(S(=O)(=O)Nc2nccs2)cc1` (centres undefined): the IC50 in series [1] is greater than 30 µM; in series [2] it was 0.32 µM; in series [3] it was greater than 30 µM; in [17] it was greater than 30 µM. In addition, the inhibition entry in [8], in [9], in series [11], in series [13], in series [14] and in series [15] was “inactive” in each case. This compound had an inhibition in series [10] of 21%. The “inhibition (INH)” value in [12] was “Not Active”.
